Measurements collected from several papers.
Lines come from different studies, so protocols differ.

| Structure (SMILES) | species | medium | route | dose | setting | Vd |
| --- | --- | --- | --- | --- | --- | --- |
| CN1CCN(CC2CCN(c3nccc4[nH]c(-c5cc(F)cc(F)c5)nc34)CC2)CC1 | BALB/c mouse | blood | intravenous | 2 mg/kg | – | 37 L/kg |
| COc1cc(C(=O)N2CCC(N3CCN(C)CC3)CC2)ccc1Nc1ncc2c(n1)N(C)c1ccccc1C(=O)N2C | mouse | plasma | intravenous | 1 mg/kg | – | 1.71 L/kg |
| CC[C@H](C)[C@@H]1NC(=O)[C@@](C)(NC(=O)[C@H](CCCNC(=N)N)NC(=O)[C@H](CC(C)C)NC(=O)[C@@H](NC(=O)[C@H](CCC(N)=O)NC(=O)[C@H](CC(C)C)NC(C)=O)[C@@H](C)O)CCCC=CCCC[C@@](C)(C(=O)N[C@@H](CC(C)C)C(=O)N[C@@H](Cc2ccc3ccccc3c2)C(N)=O)NC(=O)[C@H](CCCNC(=N)N)NC(=O)[C@H](CCC(N)=O)NC1=O | male BALB/c mouse | plasma | intravenous | 10 mg/kg | – | 0.0788 L/kg |
| COc1cc(C2Oc3cc([C@H]4Oc5cc(O)cc(O)c5C(=O)[C@@H]4O)ccc3OC2CO)ccc1O (some centres unmarked) | male CD-1 mouse | plasma | intravenous | 2 mg/kg | – | 2.51 L/kg |
| CNC(=O)c1cc(OC)cc2c(N3CCc4c(cc(Cn5ccnc5)cc4-c4cn(C)nc4C(F)(F)F)C3=O)ccnc12 | male CD-1 mouse | plasma | intravenous | 3 mg/kg | – | 0.4 L/kg |
| CC(C)(C)c1ccc(O)c(CN(Cc2cc(C(C)(C)C)ccc2O)C2CCC(NC(N)=O)CC2)c1 (centres unmarked) | male C57BL/6 mouse | plasma | intraperitoneal | 5 mg/kg | single dose | 2.4 L |
| CNCCN(C)c1cc(C#N)cc(CCc2cc(C)cc(N)n2)c1 | male BALB/c mouse | plasma | intravenous | 2 mg/kg | – | 14.8 L/kg |
| COc1nc(-c2cc(C)c(N[C@@H](C)c3cc(F)cc(F)c3)nn2)ccc1-n1cnc(C)c1 | male CD-1 mouse | plasma | intravenous | 1 mg/kg | single dose | 2.1 L/kg |
| Cc1ccc2cncc(N3CCc4c(cc(Cn5ccnc5)cc4-c4cn(C)nc4C(F)(F)F)C3=O)c2c1 | male CD-1 mouse | plasma | intravenous | 3 mg/kg | – | 0.8 L/kg |
| COc1nc(-c2cc(C)c(N[C@@H](C)c3c(F)cc(F)cc3F)nn2)ccc1-n1cnc(C)c1 | male CD-1 mouse | plasma | intravenous | 1 mg/kg | single dose | 1.52 L/kg |
| COc1cc(OC)c2nccc(N3CCc4c(cc(Cn5ccnc5)cc4-c4cn(C)nc4C(F)(F)F)C3=O)c2c1 | male CD-1 mouse | plasma | intravenous | 3 mg/kg | – | 2 L/kg |
